Source: PubChem BioAssay
Shown are actives, neighbours in structure and some others; about 2.7% of the full set was active somewhere.
CHO parental Ca: ATP-evoked calcium signal inhibitors, parental CHO, primary screen, counter-screen for OX1R antagonist project, cell-based, fluorescence, Fluo-8 calcium dye. AID 463079, 2010. 330,000 tested, 0.63% active. inhibition, % at 5.6 µM. parental CHO-K1, ATP-induced calcium, Fluo-8 fluorescence;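 active = inhibition above that plate's mean sample inhibition plus 3 SD, cut at about 26% in these data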;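 also: 0% = ATP-challenged DMSO wells and 100% = DMSO wells without ATP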
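Test system: untransfected parental CHO cell line; also added: ATP stimulus; dosing: 5.6 µM, single dose; signal: calcium-sensitive Fluo-8 fluorescence; measure: percent inhibition of ATP-evoked calcium rise, normalized to controls; benchmarks: low control ATP plus DMSO, high control DMSO only; replication: one well per compound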
OX1R antag-1: OX1R (HCRTR1) antagonists, primary screen, fluorescence, CHO/OX1R cells, Fluo-8 calcium, orexin A; Orexin/Hypocretin receptor type 1 (Homo sapiens), O43613; Fluo-8 calcium fluorescence; inhibition, % at 5 µM; 330,000 tested, 0.43% active; AID 434989, 2010;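 active = inhibition above its plate's threshold, mean inhibition of all tested compounds on the plate plus 3 SD, cut at about 37% in these data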;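 also: 0% = orexin A challenge wells and 100% = SB-334867-A antagonist wells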
Target sequence (O43613 whole entry, looked up): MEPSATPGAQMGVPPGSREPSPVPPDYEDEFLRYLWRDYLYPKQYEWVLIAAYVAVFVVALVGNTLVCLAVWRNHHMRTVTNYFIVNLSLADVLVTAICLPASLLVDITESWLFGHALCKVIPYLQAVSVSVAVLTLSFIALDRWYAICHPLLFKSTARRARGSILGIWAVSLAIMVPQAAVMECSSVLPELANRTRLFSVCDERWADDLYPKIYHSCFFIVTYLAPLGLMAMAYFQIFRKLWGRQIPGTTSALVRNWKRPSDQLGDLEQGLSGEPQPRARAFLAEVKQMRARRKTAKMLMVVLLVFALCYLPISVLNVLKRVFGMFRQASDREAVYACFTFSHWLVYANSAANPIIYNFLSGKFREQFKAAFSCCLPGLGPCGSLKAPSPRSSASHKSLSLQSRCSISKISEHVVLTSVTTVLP
V1aR counter: agonists of human V1a receptor, primary screen, counter-screen for OXTR agonist project, fluorescence, CHO-V1R cells | Fluo-8 calcium fluorescence, agonist mode; 0% DMSO, 100% 3 nM vasopressin | activation, % at 3 µM | 320,000 tested, 0.25% active | AID 2797, 2010;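 active = activation above the mean activation of all tested compounds plus 3 SD, per screening run, cut at about 20% in these data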;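 also: signal is peak over basal fluorescence ratio across a 100 second FLIPR read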
OXTR potentiate: human OXTR potentiators, primary screen, fluorescence, CHO-OTR cells, Fluo-8 calcium; Fluo-8 calcium fluorescence, potentiator mode; 0% = oxytocin EC15, 100% = EC100; 320,000 tested, 0.061% active; activation, % at 3 µM; Oxytocin receptor (Homo sapiens), P30559; AID 2445, 2010;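 active = activation above that plate's cutoff, the mean activation of tested compounds plus 3 SD, cut at about 6.6% in these data, passing the limit was not always enough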;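 also: 100% uses oxytocin at 75 nM as the full agonist control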
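Assay system: CHO cell line stably expressing human OTR | Also added: Oxytocin at about EC15, sub-maximal agonist stimulus | Times: Compound 6 min at room temperature before oxytocin, 100 s read | Measured by: Fluo-8 intracellular calcium fluorescence, ex 470-495, em 515-575 nm | Controls: EC15 oxytocin alone as 0%, 75 nM oxytocin as 100%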
OXTR ag: human OXTR agonists, primary screen, fluorescence, CHO-OTR cells, Fluo-8 calcium. 320,000 tested, 0.32% active. activation, % at 3 µM. Fluo-8 calcium fluorescence; normalized: DMSO 0%, oxytocin 100%;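 active = activation above the mean of all tested compounds plus 3 SD, cutoff set per screening run, cut at about 20% in these data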;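 also: peak over basal fluorescence ratio from a 100 s FLIPR kinetic read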
OX1R antag-2: antagonists of human orexin 1 receptor (OX1R) | Orexin/Hypocretin receptor type 1 (Homo sapiens), O43613 | OX1R-expressing cells, FRET antagonist read-out | inhibition, % at 6.6 µM | 330,000 tested, 1.8% active | AID 485270, 2010; in the data active = inhibition mostly above about 38%, no sharp cut-off; inactive = mostly below about 40%;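 also: 0% = agonist challenge alone and 100% = reference antagonist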
Active calls of the source: *; · = no result shown.

SMILES	CHO parental Ca	OX1R antag-1	V1aR counter	OXTR potentiate	OXTR ag	OX1R antag-2
CCN1CCN(Cc2c(C(=O)N/N=C(\C)c3ccc(Cl)c(Cl)c3)nnn2-c2nonc2N)CC1	9	-15	1	-2	1	16
CCOC(=O)C1=C(C)Nc2ccccc2N/C1=N\S(=O)(=O)c1ccc(Cl)cc1	-1	6	5	-11	7	30*
COc1ccc2[nH]c3c(c2c1)CCN1C(=O)N([C@@H](C)C(=O)NC2CCCCC2C)C(=O)[C@]31C (stereo partly specified)	-17	-3	0	-7	-1	47*
CC(NC(=O)CSc1nnc(-c2cc3cc(Cl)ccc3o2)n1C)c1ccccc1 (stereo unspecified)	-13	-26	4	-20	5	54*
Cc1ccc(-c2nn(-c3ccccc3)cc2/C=C/C(=O)OCC(=O)NC2CC2)o1	83*	77*	9	-36	14	46
COc1ccc(OC)c(NC(=O)c2cnc(Nc3ccccc3OC)c3ccccc23)c1	-34	18	-2	-5	-3	68*
COC(=O)c1sc(NC(=O)c2ccc(Cn3cc(Cl)cn3)o2)c(C#N)c1C	-21	-9	7	-21	5	72*
COc1cc(NC(=O)CCc2nnc3ccc(N4CCC5(CC4)OCCO5)nn23)cc(OC)c1	-11	-9	1	5	0	13
N#Cc1cccc(C#N)c1Oc1ccc(S(=O)(=O)Nc2ccc(Cl)cc2)cc1	43*	13	10	-9	18	13
COc1ccccc1CNC(=O)C1(c2ccc(Cl)cc2)CC1	-9	-13	-2	8	-2	16
Cc1cc(NC2CCCCC2)nc(NCc2ccccc2)n1	36*	-6	15	-17	14	19
CC(NC(=O)C1CCCN1S(=O)(=O)c1ccccc1)c1ccccc1 (stereo unspecified)	-12	-22	0	-4	0	15
Cc1cccc(N(C)S(=O)(=O)c2cccc3nsnc23)c1	-14	-23	-1	-9	-3	27
CN(CC(=O)Nc1ccccc1Br)C(=O)c1sccc1-c1ccccc1	-18	10	0	0	-1	12
CC1CCC(NC(=O)C2CCN(c3c4c(nc5ncnn35)CCC4)CC2)CC1 (stereo unspecified)	-3	-27	1	2	-1	19
CCOc1ccc(S(=O)(=O)NCCC(=O)N2CC=C(c3ccccc3)CC2)cc1	26	25	7	-13	10	14
CCOC(=O)c1ccc(NS(=O)(=O)c2cc(C)ccc2OC)cc1	24*	-20	5	-7	6	9
O=C(c1n[nH]c2ccccc12)N1CCN(S(=O)(=O)c2ccccc2)CC1	-11	-3	3	-8	1	0
O=C(CNC(=O)c1ccccc1Br)N/N=C\c1cc([N+](=O)[O-])cc(Br)c1O	0	0	1	1	3	53*
Cc1cnc(C(=O)N2CCN(c3ccc(C(F)(F)F)cn3)CC2)cn1	-7	-13	1	-4	1	6
COc1ccc(C(=O)NCC2(c3ccc(OC)c(OC)c3)CCCC2)c(OC)c1	-23	-24	-1	-7	-2	3
COc1ccc(-c2n[nH]c(C)c2-c2ccc(Cl)cc2)c(O)c1	98*	39	0	-29	-1	21
Cc1cccc(Oc2ccccc2NC(=O)C2=COCCO2)c1	-18	-14	0	-3	-2	7
O=C(CS(=O)c1ccc(F)cc1)N1CCOCC1 (stereo unspecified)	2	-4	1	-1	2	2
CCN(CC)c1ccc(/C=C/C(=O)c2ccc(Br)cc2)cc1	91*	99*	154*	-7	143*	15
SMILES	CHO parental Ca	OX1R antag-1	V1aR counter	OXTR potentiate	OXTR ag	OX1R antag-2
O=Cc1cc(-c2ccccc2)[nH]c1-c1ccccc1	74*	21	0	0	-2	6
O=c1[nH][nH]c(C(F)(F)F)c1C=NCc1cccs1	-7	-3	1	-5	0	4
Cc1cc(/C=C2\SC(=S)NC2=O)c(C)n1-c1ccccc1	-16	-18	1	-10	0	45*
CC(C)c1ccc(C2(C)NC(=O)N(CC(=O)NCC3COc4ccccc4O3)C2=O)cc1 (stereo unspecified)	-30	-10	3	-11	-1	2
N#CC(C#N)=C1C=C2C=C(N3CCCCC3)CCC2CC1 (stereo unspecified)	101*	106*	617*	-12	921*	42
CC1(c2ccccc2Cl)NC(=O)N(CC(=O)Nc2ccc(N3CCCCC3)cc2)C1=O (stereo unspecified)	-22	-25	3	-3	2	6
Cc1ccc(Oc2ccc(Oc3ccc(C)cc3)nn2)cc1	27*	-10	-2	5	-3	12
C#CCn1cc(/C=N/NC(=O)c2cc3ccccc3o2)c2ccccc21	-6	-1	0	-14	0	72*
CCOC(=O)c1c(C)[nH]c(C(=O)OCc2csc(CC(=O)Nc3ccccc3C)n2)c1C	-21	-28	0	-10	-3	16
CCCCN1C(=O)C2(NNc3ccccc3O2)c2ccccc21 (stereo unspecified)	31	37*	5	-8	9	3
O=c1c2cc(Br)ccc2nc(-c2cccc(C(F)(F)F)c2)n1O	28	20	61*	-22	54*	39
Cc1ccccc1NC(=O)C(=O)NCC1CCCN1S(=O)(=O)c1cccs1 (stereo unspecified)	-15	-7	-1	-15	-1	34*
